Experimental data: ChEMBL document CHEMBL1255300, “Pharmacodynamics of the antibacterial effect and emergence of resistance to tomopenem, formerly RO4908463/CS-023, in an in vitro pharmacokinetic model of Staphylococcus aureus infection” (Antimicrob Agents Chemother, 2008)
Activity calls are given as the source filed them. The rule behind the calls is not given here.

Tests used:
[1] = system: Staphylococcus aureus; assay: Antibacterial activity against methicillin-resistant Staphylococcus aureus 33827 infected in in vitro pharmacokinetic model assessed as time required to 99.9% killing at 750 mg, iv every 8 hrs using 10^6 CFU/ml inoculum; assay type: functional
How it was run: (§1)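 Single-compartment dilutional in vitro PK model, 10% Mueller-Hinton broth, 37°C, stirred, dilution 132 ml/h. […] Inoculum 10^6 CFU/ml (added 45 min pre-dose) or 10^8 CFU/ml (run overnight). Viable counts by spiral plating, beta-lactamase neutralization, detection limit 10^2 CFU/ml. At least triplicate.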

[2] = system: Staphylococcus aureus; assay: AUBKC (0 to 48 hrs) in methicillin-resistant Staphylococcus aureus 33829 infected in in vitro pharmacokinetic model at 1500 mg, iv every 8 hrs using 10^6 CFU/ml inoculum; assay type: functional
How it was run: (§2)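 Single-compartment dilutional in vitro PK model at 37°C in 10% Mueller-Hinton broth, stirred, flow 132 ml/h. […] Inoculum 10^6 CFU/ml added 45 min before dosing, or 10^8 CFU/ml run overnight. Viable counts with β-lactamase neutralisation. AUBKC by log-linear trapezoidal rule, at least triplicate.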

[3] = system: Staphylococcus aureus; assay: T>MIC for 3-log drop in count in methicillin-resistant Staphylococcus aureus 33827 in in vitro pharmacokinetic model after 24 hrs using 10^8 CFU/ml inoculum; assay type: functional
[4] = system: Staphylococcus aureus; assay: Antibacterial activity against methicillin-resistant Staphylococcus aureus 33815 infected in in vitro pharmacokinetic model assessed as time required to 99.9% killing at 750 mg, iv every 8 hrs using 10^8 CFU/ml inoculum; assay type: functional
How it was run: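 T99 and T99.9 were taken as the times for the count to fall 99% or 99.9% from time 0, using serial viable counts over 48 h. Inoculum was 10^8 CFU/ml, grown overnight in the model before dosing.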

[5] = system: Staphylococcus aureus; assay: AUBKC (0 to 24 hrs) in methicillin-resistant Staphylococcus aureus 33827 infected in in vitro pharmacokinetic model at 1500 mg, iv every 8 hrs using 10^8 CFU/ml inoculum; assay type: functional; how it was run: as §2
[6] = system: Staphylococcus aureus; assay: Antibacterial activity against methicillin-resistant Staphylococcus aureus 33815 infected in in vitro pharmacokinetic model assessed as reduction in viable count at 750 mg, iv every 8 hrs measured after 36 hrs using 10^6 CFU/ml inoculum; assay type: functional
How it was run: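 Single-compartment dilutional in vitro PK model, 37°C, stirred, in 10% Mueller-Hinton broth. […] Inoculum 10^6 CFU/ml from a 24-h plate culture was added 45 min before dosing. Viable counts by spiral plating on nutrient agar with β-lactamase neutralization. Log change was taken from time 0; detection limit 10^2 CFU/ml; at least triplicate.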

[7] = system: Staphylococcus aureus; assay: T>MIC for 2-log drop in count in methicillin-resistant Staphylococcus aureus 33815 in in vitro pharmacokinetic model after 24 hrs using 10^8 CFU/ml inoculum; assay type: functional
[8] = system: Staphylococcus aureus; assay: T>MIC for 4-log drop in count in methicillin-resistant Staphylococcus aureus 33827 in in vitro pharmacokinetic model after 24 hrs using 10^6 CFU/ml inoculum; assay type: functional
[9] = system: Staphylococcus aureus; assay: T>MIC for 4-log drop in count in methicillin-resistant Staphylococcus aureus 33827 in in vitro pharmacokinetic model after 24 hrs using 10^8 CFU/ml inoculum; assay type: functional
[10] = system: Staphylococcus aureus; assay: Antibacterial activity against methicillin-resistant Staphylococcus aureus 33922 infected in in vitro pharmacokinetic model assessed as time required to 99.9% killing at 750 mg, iv every 8 hrs using 10^8 CFU/ml inoculum; assay type: functional
[11] = system: Staphylococcus aureus; assay: Antibacterial activity against methicillin-resistant Staphylococcus aureus 33921 infected in in vitro pharmacokinetic model assessed as reduction in viable count at 750 mg, iv every 8 hrs measured after 12 hrs using 10^6 CFU/ml inoculum; assay type: functional; how it was run: as §1
[12] = system: Staphylococcus aureus; assay: Antibacterial activity against methicillin-resistant Staphylococcus aureus 33827 assessed as viable count at 4 times of MIC after 24 hrs using 10^6 CFU/ml inoculum; assay type: functional, organism-based
[13] = system: Staphylococcus aureus; assay: Antibacterial activity against methicillin-resistant Staphylococcus aureus 33827 infected in in vitro pharmacokinetic model assessed as time required to 99.9% killing at 1500 mg, iv every 8 hrs using 10^8 CFU/ml inoculum; assay type: functional; how it was run: as §1
[14] = system: Staphylococcus aureus; assay: AUBKC (0 to 24 hrs) in methicillin-resistant Staphylococcus aureus 33922 infected in in vitro pharmacokinetic model at 1500 mg, iv every 8 hrs using 10^6 CFU/ml inoculum; assay type: functional; how it was run: as §2
[15] = system: Staphylococcus aureus; assay: Antibacterial activity against methicillin-resistant Staphylococcus aureus 33820 infected in in vitro pharmacokinetic model assessed as time required to 99% killing at 750 mg, iv every 8 hrs using 10^6 CFU/ml inoculum; assay type: functional
[16] = system: Staphylococcus aureus; assay: Antibacterial activity against methicillin-sensitive Staphylococcus aureus 5956 infected in in vitro pharmacokinetic model assessed as time required to 99% killing at 1500 mg, iv every 8 hrs using 10^6 CFU/ml inoculum; assay type: functional
[17] = system: Staphylococcus aureus; assay: AUBKC (0 to 48 hrs) in methicillin-resistant Staphylococcus aureus 33829 infected in in vitro pharmacokinetic model at 750 mg, iv every 8 hrs using 10^6 CFU/ml inoculum; assay type: functional; how it was run: as §2
[18] = system: Staphylococcus aureus; assay: AUBKC (0 to 48 hrs) in methicillin-resistant Staphylococcus aureus 33922 infected in in vitro pharmacokinetic model at 1500 mg, iv every 8 hrs using 10^8 CFU/ml inoculum; assay type: functional; how it was run: as §2
[19] = system: Staphylococcus aureus; assay: Antibacterial activity against methicillin-resistant Staphylococcus aureus 33829 infected in in vitro pharmacokinetic model assessed as reduction in viable count at 1500 mg, iv every 8 hrs measured after 36 hrs using 10^6 CFU/ml inoculum; assay type: functional; how it was run: as §1
[20] = system: Staphylococcus aureus; assay: AUBKC (0 to 24 hrs) in methicillin-resistant Staphylococcus aureus 33820 infected in in vitro pharmacokinetic model at 1500 mg, iv every 8 hrs using 10^6 CFU/ml inoculum; assay type: functional; how it was run: as §2
[21] = system: Staphylococcus aureus; assay: AUBKC (0 to 24 hrs) in methicillin-resistant Staphylococcus aureus 33827 infected in in vitro pharmacokinetic model at 1500 mg, iv every 8 hrs using 10^6 CFU/ml inoculum; assay type: functional; how it was run: as §2
[22] = system: Staphylococcus aureus; assay: Antibacterial activity against methicillin-resistant Staphylococcus aureus 33827 infected in in vitro pharmacokinetic model assessed as reduction in viable count at 750 mg, iv every 8 hrs measured after 36 hrs using 10^6 CFU/ml inoculum; assay type: functional; how it was run: as §1
[23] = system: Staphylococcus aureus; assay: T>MIC for 1-log drop in count in methicillin-sensitive Staphylococcus aureus 5956 in in vitro pharmacokinetic model after 24 hrs using 10^8 CFU/ml inoculum; assay type: functional
[24] = system: Staphylococcus aureus; assay: T>MIC for 4-log drop in count in methicillin-sensitive Staphylococcus aureus 5956 in in vitro pharmacokinetic model after 24 hrs using 10^6 CFU/ml inoculum; assay type: functional
How it was run: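 Dose-ranging: 7–13 simulated regimens per strain giving T>MIC of 0–100% (MIC from 10% MHB), at 106 or 10^8 CFU/ml as stated.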

[25] = system: Staphylococcus aureus; assay: AUBKC (0 to 24 hrs) in methicillin-resistant Staphylococcus aureus 33921 infected in in vitro pharmacokinetic model at 750 mg, iv every 8 hrs using 10^6 CFU/ml inoculum; assay type: functional; how it was run: as §2
[26] = system: Staphylococcus aureus; assay: Antibacterial activity against methicillin-resistant Staphylococcus aureus 33815 infected in in vitro pharmacokinetic model assessed as time required to 99.9% killing at 750 mg, iv every 8 hrs using 10^6 CFU/ml inoculum; assay type: functional

## C[C@@H](O)[C@H]1C(=O)N2C(C(=O)O)=C(S[C@H]3C[C@@H](C(=O)N4CC[C@H](NC(=O)CNC(=N)N)C4)N(C)C3)[C@H](C)[C@H]12 [TOMOPENEM]
[1]
  Time: 7 h
[2]
  AUBC: 37.4 log10CFU/ml.hr
[3]
  fT>MIC: 59.3%
[4]
  Time: 24 h
[5]
  AUBC: 84.4 log10CFU/ml.hr
[6]
  log10CFU/ml: 4.2
[7]
  fT>MIC: 2%
[8]
  fT>MIC: 61%
[9]
  fT>MIC: 79.1%
[10]
  Time: 12 h
[11]
  log10CFU/ml: 3.6
[12]
  Activity: inactive
[13]
  Time: 12 h
[14]
  AUBC: 16.9 log10CFU/ml.hr
[15]
  Time: 7 h
[16]
  Time: 5 h
[17]
  AUBC: 25 log10CFU/ml.hr
[18]
  AUBC: 124.7 log10CFU/ml.hr
[19]
  log10CFU/ml: 4
[20]
  AUBC: 23.4 log10CFU/ml.hr
[21]
  AUBC: 28.1 log10CFU/ml.hr
[22]
  log10CFU/ml: 3.7
[23]
  fT>MIC: 3.4%
[24]
  fT>MIC: 12.8%
[25]
  AUBC: 30.9 log10CFU/ml.hr
[26]
  Time: 12 h
